Experimental findings from ChEMBL document CHEMBL1123240 (J Med Chem, 1986) are described below.

The species named for assay [1] is Rattus norvegicus. The assay is described as follows: Compound was tested for inhibition of hippocampal excitatory neurotransmission in schaffer collateral -CA1 pyramidal cells. The assay is classed as functional. In a few lines:
(§1)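 Transverse hippocampal slices, 450 μm, from 30–90-day-old male Holtzman rats. Held at 30 °C, submerged in stirred medium (10 mM glucose, 124 mM NaCl, 3.3 mM KCl, 2.4 mM MgSO4, 2.5 mM CaCl2, 1.2 mM KH2PO4, 26 mM NaHCO3; 95:5 O2/CO2, pH 7.4). Evoked synaptic field potentials recorded extracellularly; CA1 electrodes in stratum radiatum. Drug started at threshold and doubled every 4 min. IC50 from fraction of uninhibited response versus log concentration.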

The species entered for assay [2] is Rattus norvegicus. The experiment in a line: Compound was tested for inhibition of Lateral perforant path(LPP) neurotransmission in hippocampus. The assay is classed as functional. In a few lines:
as §1

The species named for assay [3] is Rattus norvegicus. The assay is described as follows: Compound was tested for inhibition of Medial perforant path(MPP) neurotransmission in hippocampus. The assay is classed as functional.
For assay [4], the species on record is Rattus norvegicus. The assay is described as follows: Compound was evaluated for its ability to displace [3H]APB from rat brain synaptic plasma membrane preparations.
Assay [5] is filed under the species Rattus norvegicus. The assay is described as follows: Hill coefficient value of compound was evaluated for [3H]-APB binding to rat brain synaptic plasma. In outline:
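Rat forebrain synaptic plasma membranes (Holtzman rats, 30–90 days; sucrose gradient, 1.0–1.3 M interface; 3–5 mg protein/mL stock). Membranes ≤200 μg/mL preincubated 5 min at 33 °C, then 1 h at 33 °C. Final: 50 mM HEPES pH 7.4, 10 mM CaCl2, 100 nM DL-[3H]APB, displacer up to 1 mM. Separation by centrifugation, scintillation counting. Nonspecific binding with 1 mM unlabeled ligand. Triplicates on ≥3 membrane preparations.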

The nature of assay [6]: Ratio of IC50 of Medial perforant path(MPP) to IC50 of Lateral perforant path(LPP). The assay is classed as functional. In outline:
(§2)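 Ratio of IC50 values. For line 8, LPP IC50 from slice recording over [3H]APB binding IC50. Each IC50 is a weighted mean of IC50s calculated for each experimental point, or for steep agonist-like curves is read directly from the log concentration–response curve.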

The nature of assay [7]: Ratio of IC50 of Lateral perforant path(LPP) to IC50 of [3H]- binding. The assay is classed as tissue-based. In a few lines: as §2
Assay [8] is filed under the species Rattus norvegicus. The experiment in a line: Compound was tested for inhibition of Medial perforant path(MPP) neurotransmission in hippocampus. The assay is classed as functional.
For assay [9], the species on record is Rattus norvegicus. The experiment in a line: Compound was tested for inhibition of hippocampal excitatory neurotransmission in schaffer collateral -CA1 pyramidal cells. Type of assay: functional. In outline:
as §1

For `N[C@@]1(C(=O)O)CC[C@H](P(=O)(O)O)C1`, the IC50 (as a rule, the concentration that gives 50% inhibition) in assay [1] was 3800 µM; in assay [2] it was 960 µM; in assay [3] it was 2400 µM; in assay [4], 4.7 µM. The compound further registered a nH in [5] of 1. For the same compound, in assay [6], the Ratio stood at 2.5.
Consider `N[C@@]1(C(=O)O)CCC[C@@H](P(=O)(O)O)C1`, for which the IC50 in assay [1] was found to be 9600 µM; in assay [2] it was 5800 µM; in assay [3], 10000 µM; in assay [4], 750 µM. The Ratio turned out to be 7.7 in assay [7] and 1.7 in assay [6].
For the compound `N[C@@]1(C(=O)O)CCC[C@H](P(=O)(O)O)C1`, the IC50 in assay [1] is 8100 µM; in assay [2], 3100 µM; in assay [3] it was 7300 µM; in [4], 840 µM. In addition, the Ratio in assay [7] worked out at 3.7; in [6], 2.4.
On to `N[C@@]1(C(=O)O)CC[C@@H](P(=O)(O)O)C1`, for which the IC50 is > 10000 µM in assay [1], 130 µM in [2], 1850 µM in assay [3] and 80 µM in assay [4]. In addition, in [5], the nH was 1.
Turning to `N[C@@H](CCP(=O)(O)O)C(=O)O`, the IC50 was 2.5 µM in assay [2], 45 µM in assay [8], 1.5 µM in [4] and 2500 µM in assay [9]. Besides, the nH in [5] was 0.8. Also, the Ratio in assay [6] is reported as 18.
